The species entered for one data set is Rattus norvegicus. As to the kind of experiment: Selectivity ratio of Ki for rat liver sigma2 receptor to rat brain sigma1 receptor. In short, it runs like this: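 Competition binding used rat brain homogenates for σ1 with (+)-[³H]pentazocine. Rat liver homogenates were used for σ2 with [³H]DTG, in the presence of 10 μM dextrallorphan to mask σ1 sites. Ki values are means ± SD of three experiments, each in triplicate. Selectivity is Ki(σ2)/Ki(σ1).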

A short description of data set [1]: Displacement of [3H]-1,3-di-o-tolylguanidine from rat liver sigma2 receptor by competitive binding assay. In short, it runs like this:
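Rat liver homogenate as the σ2 source, with [3H]DTG as radioligand plus 10 μM dextrallorphan to mask σ1 sites, in a competition format. Ki values are mean ± SD of three experiments, each run in triplicate.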
Background: Loss of bound radioactivity is the signal in a displacement assay; it reports binding, not function.

The target in data set [2] is Sigma non-opioid intracellular receptor 1 (Rattus norvegicus, UniProt Q9R0C9). As to the kind of experiment: Displacement of (+)-[3H]pentazocine from rat brain sigma1 receptor by competitive binding assay.
Sigma non-opioid intracellular receptor 1 (Rattus norvegicus, UniProt Q9R0C9), sequence (Q9R0C9 whole entry): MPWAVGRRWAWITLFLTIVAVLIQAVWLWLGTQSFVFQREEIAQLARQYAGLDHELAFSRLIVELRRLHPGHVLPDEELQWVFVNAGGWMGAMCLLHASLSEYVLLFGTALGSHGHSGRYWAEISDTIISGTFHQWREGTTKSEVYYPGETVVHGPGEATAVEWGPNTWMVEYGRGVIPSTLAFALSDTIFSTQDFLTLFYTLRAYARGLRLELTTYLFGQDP
Data set [3] can be described thus: Binding affinity to sigma2 receptor (unknown origin). More on the design: species or system Homo sapiens.
Data set [4] deals with T1, Sigma non-opioid intracellular receptor 1 (Homo sapiens, UniProt Q99720). In words: Binding affinity to sigma1 receptor (unknown origin). In short, it runs like this:
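Radioligand competition binding on rat brain homogenates using (+)-[³H]pentazocine as the competing radioligand. Ki values are means ± SD of three experiments, each performed in triplicate.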

A short description of data set [5]: Ratio of drug uptake from mouse brain to blood after 30 mins. The format is ADME, tissue-based. Particulars: brain and blood. A digest of the protocol:
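Male ICR mice (n = 5 per time point) received an intravenous saline solution of the radiotracer (370 kBq, 0.1 mL). They were decapitated at 2, 30, 60 and 120 min. Brain, blood and other organs were weighed and γ-counted against diluted injectate aliquots, decay-corrected, and expressed as %ID/g of wet tissue (mean, SD). The brain/blood ratio is given at each time.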

The test system of data set [6] is Brain. As to the kind of experiment: Biodistribution in mouse brain after 5 mins by PET imaging analysis. Particulars: in vivo. The format is ADME, organism-based.
Data set [7] deals with Brain. In words: Biodistribution in iv dosed CD1 mouse brain after 30 mins in presence of haloperidol relative to control. The format is ADME, organism-based. The following applies: in vivo, 0.5 h.
Another data set is filed under the species Homo sapiens. In words: Selectivity ratio of Ki for human sigma2 receptor to human sigma1 receptor.
Data set [8] has as its system Liver microsomes. In words: Metabolic stability in rat liver microsomes assessed as retention time at 100 uM by UPLC-MS analysis in presence of beta-NADPH. Type of data set: ADME, Microsome. A digest of the protocol:
(§1)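 Rat liver microsomes (2 mg protein/mL) with 100 μM compound and an NADPH-generating system (2 mM β-NADPH, 20 mM glucose 6-phosphate, 2 U G6PDH, 12 mM MgCl₂) in 0.05 M Tris-HCl pH 7.4. Preincubated 3 min, then run 30 min at 37 °C and stopped with ice-cold methanol. Supernatant analysed by UPLC-ESI(+)-MS against compound-free blanks.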
(Microsomes from liver hold many membrane-bound enzymes, among them those of drug oxidation.)

In data set [9] the target is Vesicular acetylcholine transporter (Rattus norvegicus, UniProt Q62666). In words: Displacement of (-)-[3H]-vesamicol from rat VAChT transfected in rat PC12 cells after 120 mins by competitive binding assay. The format is cell-based, PC-12. A digest of the protocol: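 Membrane homogenates from PC12 cells stably expressing rat VAChT, with 1 nM (−)-[3H]vesamicol, test ligand at 10⁻¹¹–10⁻⁵ M, in 50 mM Tris-HCl pH 7.4, 120 min at room temperature. Nonspecific binding was defined with 10 μM (−)-vesamicol. Ki from Cheng–Prusoff; mean of two experiments, each in triplicate.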
Vesicular acetylcholine transporter, sequence (Q62666 whole entry): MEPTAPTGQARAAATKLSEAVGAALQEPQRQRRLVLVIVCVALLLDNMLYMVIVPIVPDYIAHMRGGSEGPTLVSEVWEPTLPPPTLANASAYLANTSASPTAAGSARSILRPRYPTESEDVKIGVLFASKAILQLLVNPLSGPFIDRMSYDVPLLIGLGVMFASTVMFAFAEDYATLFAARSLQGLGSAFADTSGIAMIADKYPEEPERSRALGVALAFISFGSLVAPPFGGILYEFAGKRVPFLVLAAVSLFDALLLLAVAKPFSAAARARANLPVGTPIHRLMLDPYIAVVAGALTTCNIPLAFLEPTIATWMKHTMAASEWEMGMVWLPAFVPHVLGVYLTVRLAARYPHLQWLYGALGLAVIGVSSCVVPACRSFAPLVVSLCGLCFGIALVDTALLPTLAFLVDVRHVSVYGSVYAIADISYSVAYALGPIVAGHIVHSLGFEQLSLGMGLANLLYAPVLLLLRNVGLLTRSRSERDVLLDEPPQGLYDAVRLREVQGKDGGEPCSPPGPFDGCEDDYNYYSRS

Data set [10] has as its system Liver microsomes. In words: Metabolic stability in rat liver microsomes assessed as retention time by UPLC-MS analysis in presence of beta-NADP. The format is ADME, Microsome. A digest of the protocol:
as §1

The subject of data set [11] is Brain. As to the kind of experiment: Metabolic stability in ICR mouse brain at 18.5 MBq, iv after 30 mins by HPLC analysis. The format is ADME, organism-based. Particulars: in vivo, 0.5 h. A digest of the protocol:
(§2)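 Male ICR mice given radiotracer iv (18.5 MBq, 0.2 mL), killed at 30 min. Brain and liver were homogenized in ice-cold PBS (0.01 M, pH 7.4) and extracted with ice-cold MeCN. Supernatants were filtered, concentrated and analysed by radio-HPLC on a C18 column, acetonitrile/water with 0.1% TFA (45:55), 1 mL/min.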

A further data set concerns Liver. In words: Metabolic stability in ICR mouse liver assessed as retention time at 18.5 MBq, iv by HPLC analysis. The format is ADME, organism-based. Particulars: in vivo. In short, it runs like this:
as §2

Data set [12] is described as follows: Metabolic stability in ICR mouse liver at 18.5 MBq, iv after 30 mins by HPLC analysis. Type of data set: ADME, organism-based. Particulars: read-out: Stability. A digest of the protocol:
as §2

The target of data set [13] is T1, Sigma non-opioid intracellular receptor 1. In words: Binding affinity to human brain sigma1 receptor.
Data set [14] in a line: Lipophilicity, log D of the compound at pH 7.4. Type of data set: physicochemical. Particulars: buffer. A digest of the protocol:
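Shake flask: radiotracer (370 kBq) in 3 mL 1-octanol plus 3 mL 0.05 M sodium phosphate buffer pH 7.4, vortexed 3 min at room temperature, then centrifuged. Both phases were gamma-counted and log D = log(cpm/mL octanol ÷ cpm/mL buffer). The octanol layer was repartitioned until values were consistent. Triplicate, repeated three times.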

The subject of data set [15] is Brain. As to the kind of experiment: Biodistribution in iv dosed CD1 mouse brain after 15 mins by PET imaging analysis. Type of data set: ADME, organism-based. Particulars: in vivo, 0.25 h.
For data set [16], the system named is Brain. In words: Biodistribution in mouse brain after 60 mins in presence of haloperidol relative to control. Type of data set: ADME, organism-based. The following applies: in vivo, 1 h. A digest of the protocol: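 Male ICR mice (n = 5 per group) got saline (0.1 mL) or haloperidol (0.1 mL, 1.0 mg/kg) via tail vein 5 min before iv [18F]tracer (370 kBq, 0.1 mL, saline). Killed by decapitation at 60 min. Brain was weighed and gamma-counted with decay correction, giving %ID/g against diluted injectate. Control vs blocking compared by two-tailed independent Student's t test.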

The nature of data set [17]: Ratio of drug uptake from […] mouse brain to blood after 120 mins. The format is ADME, tissue-based. Particulars: brain and blood. A digest of the protocol:
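Male ICR mice (n = 5 per time point) received [18F]tracer (370 kBq, 0.1 mL saline) iv and were decapitated at 2, 30, 60 and 120 min. Brain and blood were weighed and gamma-counted, decay-corrected and expressed as %ID/g against diluted injectate. The brain/blood ratio was taken from these %ID/g values.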

In data set [18] the target is 3-beta-hydroxysteroid-Delta(8),Delta(7)-isomerase (Homo sapiens, UniProt Q15125). As to the kind of experiment: Binding affinity to EBP (unknown origin).
3-beta-hydroxysteroid-Delta(8),Delta(7)-isomerase, sequence (Q15125 whole entry): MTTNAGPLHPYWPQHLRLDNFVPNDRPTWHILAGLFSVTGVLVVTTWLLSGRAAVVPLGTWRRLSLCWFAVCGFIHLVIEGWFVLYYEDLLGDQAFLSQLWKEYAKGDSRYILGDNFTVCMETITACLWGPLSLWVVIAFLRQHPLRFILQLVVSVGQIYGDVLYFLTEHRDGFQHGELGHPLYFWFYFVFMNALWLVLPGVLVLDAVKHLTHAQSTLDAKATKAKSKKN

Data on 19 molecules can be found in ChEMBL document CHEMBL2346503, “Synthesis and evaluation of novel (18)F-labeled spirocyclic piperidine derivatives as σ1 receptor ligands for positron emission tomography imaging” (J Med Chem, 2013).

Broadly, the Ki is a dissociation constant, usually derived from enzyme kinetics or from competition with a known ligand. High values mean lower affinity, low ones higher affinity. The term Kp denotes tissue or fluid exposure divided by exposure in the circulation. The logD is lipophilicity at a set pH, counting ionised and neutral species. Read a low logD as lower lipophilicity.

T1 sequence (Q99720 whole entry): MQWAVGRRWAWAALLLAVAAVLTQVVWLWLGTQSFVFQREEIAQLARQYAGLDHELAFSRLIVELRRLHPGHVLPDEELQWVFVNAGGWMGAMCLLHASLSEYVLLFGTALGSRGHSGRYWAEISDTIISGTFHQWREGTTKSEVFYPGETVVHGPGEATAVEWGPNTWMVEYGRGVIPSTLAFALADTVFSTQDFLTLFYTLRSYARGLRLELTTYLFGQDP

In the case of `Ic1ccc(CN2CCC3(CC2)OCc2ccccc23)cc1`, the Ratio Ki in the data set listed under Rattus norvegicus was found to be 123. The Ki in data set [1] turned out to be 0.34 µM; in data set [2], 0.00275 µM; in data set [3], 0.34 µM; in data set [4], 0.00275 µM.
For `COc1ccc(CN2CCC3(CC2)OCc2ccccc23)cc1`, the Ratio Ki in the data set listed under Rattus norvegicus was determined as 162. Moreover, the Ki in data set [1] came out at 0.276 µM; in data set [2], 0.0017 µM.
As for `COc1cc(CCN2CCN(CCCc3ccccc3)CC2)ccc1O[11CH3]`, the partition ratio (Kp) at 0.5 h in [5] was determined as 11.6. Also, the results for the Drug uptake in the data set on Brain [6] and in the data set on Brain [7] were 3.61 % ID/g and 60%, respectively.
For `N#Cc1ccc(OCC2CCN(C/C=C/I)CC2)cc1`, the Ratio Ki in the data set filed under Homo sapiens (tested as the 123I-labelled form) was 58.
Consider `FCCOc1ccc(CN2CCC3(CC2)OCc2ccccc23)cc1`, for which the Retention_time in the data set with Liver microsomes [8] came out at 1.82 min. Also, the Ratio Ki in the data set listed under Rattus norvegicus was determined as 350. Moreover, the Ki in data set [1] is 0.277 µM; in data set [2], 0.00079 µM; in data set [9], 0.631 µM.
In the case of `Oc1ccc(CN2CCC3(CC2)OCc2ccccc23)cc1`, the Retention_time with Liver microsomes [10] is 1.74 min.
`OCc1ccccc1C1(O)CCN(Cc2ccc(OCC[18F])cc2)CC1`: in the data set on Brain [11], the Stability result was “Unstable”. For the same molecule, the Retention_time in the data set on Liver is 4.68 min. The remaining at 0.5 h in data set [12] is 26.9%.
With `OCc1ccccc1C1(O)CCN(Cc2ccc(OCCF)cc2)CC1`, the Retention_time in the data set with Liver microsomes [10] was determined as 1.42 min.
With `N#Cc1ccc(OCC2CCN(CCCF)CC2)cc1`, in the data set filed under Homo sapiens (tested as the 18F-labelled form), the Ratio Ki came out at 33.
For `FCCOCCOc1ccc(CN2CCC3(CC2)OCc2ccccc23)cc1`, in the data set filed under Rattus norvegicus, the Ratio Ki came to 16. Moreover, the Ki was 0.86 µM in data set [1] and 0.0529 µM in [2].
In turn, `N#Cc1ccc(OCC2CCN(CCC[18F])CC2)cc1` returned a Ki in data set [13] of 0.0043 µM.
As to `O=C(CCCN1CCC(O)(c2ccc(Cl)cc2)CC1)c1ccc(F)cc1` [HALOPERIDOL], the affinity in [1] corresponds to a Ki of 0.0207 µM.
On to `[125I]c1ccc(CN2CCC3(CC2)OCc2ccccc23)cc1`, for which the logD in [14] turned out to be 3.06. Moreover, the Drug uptake in the data set with Brain [15] is listed as 5.28 % ID/g.
In the case of `Fc1ccc(CN2CCC3(CC2)OCc2ccccc23)cc1`, the Ratio Ki in the data set listed under Rattus norvegicus stood at 182. For the same molecule, the Ki in data set [1] was determined as 0.106 µM; in [2] it was 0.00058 µM.
For the molecule `[18F]CCC1OC2(CCN(Cc3ccccc3)CC2)c2ccccc21` (centres undefined), the Drug uptake with Brain [6] turned out to be 3.88 % ID/g; in the data set with Brain [16], 62%. Also, the Kp at 2 h in [17] was 18.8.
On to `COc1ccc(CCN2CCN(CCCc3ccccc3)CC2)cc1OC` [[11C]SA4503], for which the affinity in data set [18] corresponds to a Ki of 0.00172 µM.
As for `FCCOc1ccc(CN2CCC3(CC2)OCc2ccccc23)cn1`, the Ratio Ki in the data set filed under Rattus norvegicus turned out to be 142. Moreover, the Ki was 0.327 µM in data set [1] and 0.0023 µM in [2].
Take `N#Cc1ccc(OCC2CCN(C/C=C/[123I])CC2)cc1`: the Ki in data set [13] is 0.00067 µM.
On to `FCCOCCOCCOc1ccc(CN2CCC3(CC2)OCc2ccccc23)cc1`, for which, in the data set listed under Rattus norvegicus, the Ratio Ki stood at 16. The Ki is 0.592 µM in data set [1] and 0.0375 µM in data set [2].
